Screening data (PubChem)
TAAR1 agonist: human TAAR1 agonists, primary screen, Fluo-8 calcium fluorescence, CHO RD-HGA16 cells. AID 624467, 2012. 360,000 tested, 0.99% active. Trace amine-associated receptor 1 (Homo sapiens), Q96RJ0. activation, % at 3 µM. vehicle wells 0%, saturating PEA agonist 100%;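 active = activation above the mean activation of all test compounds in the run plus 3 SD, cut at about 38% in these data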
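Assay system – CHO-derived RD-HGA16 cells with stable Gα16 and human TAAR1 · Compound dosing – one-point dosing at 3 µM (nominal) · Incubation – 17-24 h seeding, 75 min 37 °C dye, 30 min RT · Measured by – kinetic Fluo-8 calcium fluorescence · Control set – DMSO vehicle as 0%, PEA at EC100 as 100% · Repeats – single well for each compound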
OX1R antag-1: OX1R (HCRTR1) antagonists, primary screen, fluorescence, CHO/OX1R cells, Fluo-8 calcium, orexin A | Orexin/Hypocretin receptor type 1 (Homo sapiens), O43613 | Fluo-8 calcium fluorescence | inhibition, % at 5 µM | AID 434989, 2010 | 330,000 tested, 0.43% active;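 active = inhibition above its plate's threshold, mean inhibition of all tested compounds on the plate plus 3 SD, cut at about 37% in these data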
Target sequence (O43613 whole entry, looked up): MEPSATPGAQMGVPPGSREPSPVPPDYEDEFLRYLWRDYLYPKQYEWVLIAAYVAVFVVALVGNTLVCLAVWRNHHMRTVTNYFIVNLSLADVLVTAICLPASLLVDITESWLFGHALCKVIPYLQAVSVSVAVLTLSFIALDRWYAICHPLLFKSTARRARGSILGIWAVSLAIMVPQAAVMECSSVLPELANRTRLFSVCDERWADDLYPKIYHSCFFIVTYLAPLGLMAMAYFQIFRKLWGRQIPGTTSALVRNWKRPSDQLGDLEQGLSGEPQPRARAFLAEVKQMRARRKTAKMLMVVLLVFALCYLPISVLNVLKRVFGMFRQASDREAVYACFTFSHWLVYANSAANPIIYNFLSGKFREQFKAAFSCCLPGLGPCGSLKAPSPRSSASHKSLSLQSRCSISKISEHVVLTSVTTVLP
TAAR1 antag: human TAAR1 antagonists, primary screen, Fluo-8 calcium fluorescence, CHO RD-HGA16 cells | antagonist | inhibition, % at 3 µM | AID 624466, 2012 | 360,000 tested, 1.5% active | Trace amine-associated receptor 1 (Homo sapiens), Q96RJ0;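 active = inhibition above a per-plate cutoff, the mean inhibition of test compounds on that plate plus 3 SD, cut at about 49% in these data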
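Test system: CHO RD-HGA16 cells bearing hTAAR1 | Reagent: β-PEA, EC80 | Compound dosing: 3 µM, single point | Schedule: Dye loading 75 min at 37 °C, then 30 min room temperature | Signal: Calcium fluorescence with Fluo-8 | Evaluation: Percent inhibition of PEA-evoked calcium signal, max/basal emission ratio | Control set: DMSO-only wells and EC80 β-PEA-stimulated wells | Repeats: Singlicate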
GPR7 antagonist: GPR7 receptor antagonists, primary screen, cell-based, fluorescence, single concentration; Neuropeptides B/W receptor type 1 (Homo sapiens), P48145; GPR7-expressing cells, fluorescence antagonist assay; inhibition, % at 4.4 µM; 290,000 tested, 1.1% active; AID 1861, 2009; in the data active = inhibition above about 16%, passing the limit was not always enough;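 also: cells stimulated with the agonist NPW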
OX1R antag-2: antagonists of human orexin 1 receptor (OX1R). Orexin/Hypocretin receptor type 1 (Homo sapiens), O43613. 330,000 tested, 1.8% active. inhibition, % at 6.6 µM. OX1R-expressing cells, FRET antagonist read-out; in the data active = inhibition mostly above about 38%, no sharp cut-off; inactive = mostly below about 40%
CHO parental Ca: ATP-evoked calcium signal inhibitors, parental CHO, primary screen, counter-screen for OX1R antagonist project, cell-based, fluorescence, Fluo-8 calcium dye. parental CHO-K1, ATP-induced calcium, Fluo-8 fluorescence. inhibition, % at 5.6 µM. 330,000 tested, 0.63% active. AID 463079, 2010;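 active = inhibition above that plate's mean sample inhibition plus 3 SD, cut at about 26% in these data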
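Material: parental CHO cells / Compound: single nominal dose of 5.6 µM per compound / Signal: Fluo-8 fluorescence / Replicates: singlicate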
Numbers stand for hits; . = inactive; / = no result given. Rows were chosen to be rich in hits. Some 4.6% of all compounds tested hit in one or more screens of this group.

SMILES	TAAR1 agonist	OX1R antag-1	TAAR1 antag	GPR7 antagonist	OX1R antag-2	CHO parental Ca
Cc1ccc(S(=O)(=O)/N=C(/Nc2ccc([N+](=O)[O-])cc2[N+](=O)[O-])c2ccccc2)cc1	.	.	.	/	52	.
Cc1ccnc(NC(=O)Nc2ccc(Br)cc2Cl)c1	.	.	.	.	.	.
N#Cc1cc([N+](=O)[O-])ccc1NC(=O)COC(=O)C1CCC(=O)N1 (centres undefined)	.	.	.	/	42.5	.
Cc1ccc(C)c(S(=O)(=O)N2CCCCC2CCNC(=O)C(=O)NC2CC2)c1 (centres undefined)	.	.	.	/	35	.
N#Cc1cc2nc(O)c(O)nc2cc1[N+](=O)[O-]	.	.	.	/	76.2	.
COc1ccc(OC)c(NC(=O)c2cc(-c3cc(Cl)ccc3O)n[nH]2)c1	.	97	.	.	101	35
CCOC(=O)C1CCCN(C(=S)Nc2cc(C)cc(C)c2)C1 (centres undefined)	50.4	.	.	.	.	.
O=C(c1cc(COc2cccc3cnccc23)on1)N1CCCC(CCCO)C1 (centres undefined)	.	.	.	.	.	59
Cc1cccn2c(=O)c3cc(C(=O)NC4CCCC4)c(=N)n(CC4CCCO4)c3nc12 (centres undefined)	.	.	.	.	54.9	.
CC(C)(C)c1cc(C(=O)NNc2cc(C(F)(F)F)ccc2Cl)n(Cc2ccccc2)n1	.	.	.	.	45	.
O=C(NCc1cccs1)c1cc(C2CC2)on1	.	.	.	.	.	.
O=C(CNC(=O)C12CC3CC(CC(C3)C1)C2)N1CCCC(C(F)(F)F)C1 (centres undefined)	.	/	.	/	/	/
CC(C)(C)C(=O)NC(=S)NNC(=O)C(c1ccccc1)c1ccccc1	/	93	/	90	.	79
O=C(CSCC(=O)NN=Cc1ccccc1)NN=Cc1ccccc1	.	/	.	/	/	/
CN(C)C(=S)SCC(=O)NCc1ccc(F)cc1	.	.	.	.	.	.
Cc1ccc2nc(/C(C#N)=C\c3ccc([N+](=O)[O-])o3)[nH]c2c1	.	.	.	.	.	.
COc1cccc(/C=N/NC(=O)c2nnn(-c3nonc3N)c2-c2cccs2)c1	.	.	.	.	.	.
CCOC(=O)C1=C(c2ccccc2)NC(=O)NC1c1ccc(O)c(OCC)c1 (centres undefined)	.	.	.	.	.	.
CN(C)c1cc(-c2ccc([N+](=O)[O-])cc2)oc(=O)c1Cl	.	.	.	.	49	.
CC1CCN(C(=O)c2ccccc2NS(=O)(=O)c2ccccc2)CC1	.	.	.	.	50	.
CCCCNC(=O)c1ccc(N2CCOCC2)c(NS(=O)(=O)c2ccc(OC)cc2)c1	.	.	.	.	.	.
OCCC1CN(Cc2ccccc2OC2CCCC2)CCN1Cc1ccsc1 (centres undefined)	.	.	.	20	.	.
CC(=O)N1c2ccc(S(=O)(=O)N3CCC(C(=O)Nc4cccc(C)c4)CC3)cc2CC1C (centres undefined)	.	.	.	.	.	.
CCN(CC(=O)Nc1ccc(NC(C)=O)cc1)C(=O)/C=C/c1ccccc1	.	.	.	/	.	.
Cc1ccnc(NC(=O)CCC(=O)N(Cc2ccco2)C(C(=O)NC(C)C)c2ccc(F)cc2)c1 (centres undefined)	.	.	.	.	.	.
O=C(Nc1cccc2cccnc12)c1ccc(Br)o1	.	.	.	.	75	.
COc1ccc(CCC(=O)OCc2csc(CC(=O)Nc3ccccc3C)n2)cc1	.	.	.	.	.	.
O=C(c1cccc(C(F)(F)F)c1)c1c[nH]c(C(=O)NCCCN2CCOCC2)c1	.	.	.	.	.	.
CCOc1ccc(NC(=O)Nc2ccc3c(c2)N(C)C(=O)CS3)cc1	.	.	52.0	.	.	.
